This is an account of results in ChEMBL document CHEMBL1156778, “Synthesis and structure-activity studies of biphenyl analogues of the tuberculosis drug (6S)-2-nitro-6-{[4-(trifluoromethoxy)benzyl]oxy}-6,7-dihydro-5H-imidazo[2,1-b][1,3]oxazine (PA-824)” (J Med Chem, 2010).

pIC50: −log10 of the molar value. ≈ marks a conversion by molar mass, not a printed value.

In data set [1] the test system is Mycobacterium tuberculosis. Description: Antitubercular activity against Mycobacterium tuberculosis H37Rv in aerobic condition after 7 days by microplate alamar blue assay. In kind it is functional. Particulars: 168 h. In a few lines: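 M. tuberculosis H37Rv, replicating culture; 8-day microplate assay with Alamar blue added on day 7 to read growth. […] Mean of at least two independent determinations ± SD.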

The subject of data set [2] is Mycobacterium tuberculosis. Briefly: Antitubercular activity against Mycobacterium tuberculosis H37Rv in anaerobic condition after 7 days by low oxygen recovery assay. In kind it is functional. Particulars: 168 h.
Data set [3] relates to Mycobacterium tuberculosis. Description: Antitubercular activity against Mycobacterium tuberculosis H37Rv infected in BALB/c mouse measured per mouse at 100 mg/kg, po daily for 5 days a week for 3 weeks. The class given is functional.
Data set [4] is described as follows: Metabolic stability in pooled human liver microsomes assessed as compound remaining after 1 hr by LC-MS-MS. As to conditions: read-out: Stability. In kind it is ADME, Microsome. Summed up:
(§1)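 Test compound at 1 μM with pooled CD-1 mouse or human liver microsomes (0.5 mg/mL protein) and NADPH-regenerating system (3.3 mM MgCl2, 3.3 mM G6P, 0.4 U/mL G6PD, 1.3 mM NADP+) in 75 mM phosphate, pH 7.4, 0.5% DMSO, 37 °C. Stopped at 0 and 60 min with MeCN containing metoprolol internal standard. LC-MS/MS (ESI, SRM), duplicates. % remaining = 100 × mean peak-area ratio at 60 min / at 0 min.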

A short description of data set [5]: Metabolic stability in pooled CD1 mouse liver microsomes assessed as compound remaining after 1 hr by LC-MS-MS. The class given is ADME, Microsome. As to conditions: read-out: Stability. Summed up: as §1
Data set [6] deals with Mycobacterium tuberculosis. Description: Antitubercular activity against Mycobacterium tuberculosis H37Rv infected in BALB/c mouse assessed as ratio of lung CFU for compound to lung CFU for PA-824 at 100 mg/kg, po daily for 5 days a week for 3 weeks. In kind it is functional.
Another data set deals with Vero. Briefly: Cytotoxicity against african green monkey Vero cells after 72 hrs by MTS assay. The class given is cell-based. As to conditions: Chlorocebus sabaeus. In a few lines:
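VERO cells (CCL-81), 72 h exposure, tetrazolium dye read-out.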

On to `O=[N+]([O-])c1cn2c(n1)OC[C@@H](OCc1ccc(-c3ccc(OC(F)(F)F)cc3Cl)cc1)C2`, for which the results for the minimum inhibitory concentration (MIC) in data set [1] and in data set [2] were 0.04 µM (≈ 0.0188 µg/mL) and 0.78 µM (≈ 0.366 µg/mL), respectively. In data set [3], this molecule had a CFU of 390. The remaining at 1 h worked out at 91% in data set [4] and 86% in data set [5]. For the same molecule, in data set [6], the “fold change (FC)” value was 23. Further, the pIC50 with Vero was below 3.90.

With `O=[N+]([O-])c1cn2c(n1)OC[C@@H](OCc1ccc(-c3ccc(OC(F)(F)F)cc3F)cc1)C2`, the MIC worked out at 0.045 µM (≈ 0.0204 µg/mL) in data set [1] and 0.72 µM (≈ 0.326 µg/mL) in data set [2]. The molecule further gave a CFU in data set [3] of 39. Besides, the remaining at 1 h in data set [4] turned out to be 88%; in data set [5] it was 89%. Also, the “fold change (FC)” value in data set [6] was 46. Further, the pIC50 in the data set on Vero was below 3.90.

For `O=[N+]([O-])c1cn2c(n1)OC[C@@H](OCc1ccc(-c3ccc(Oc4ccccc4)cc3)cc1)C2`, the figures for the MIC in data set [1] and in data set [2] were 0.04 µM (≈ 0.0177 µg/mL) and 2.7 µM (≈ 1.2 µg/mL), respectively. Moreover, the CFU in data set [3] stood at 330000. Besides, the remaining at 1 h stood at 22% in data set [4] and 48% in data set [5]. Also, in data set [6], the “fold change (FC)” value was below 0.01. The pIC50 in the data set on Vero was below 3.90.

As for `O=[N+]([O-])c1cn2c(n1)OC[C@@H](OCc1ccc(-c3ccc(Cl)c(C(F)(F)F)c3)cc1)C2`, the MIC in data set [1] amounted to 0.035 µM (≈ 0.0159 µg/mL); in data set [2], 1.9 µM (≈ 0.862 µg/mL). Besides, the CFU in data set [3] amounted to 30. In addition, the remaining at 1 h is 92% in data set [4] and 96% in data set [5]. Moreover, the “fold change (FC)” value in data set [6] came to 7.7. The molecule also gave a pIC50 with Vero below 3.90.

Regarding `O=[N+]([O-])c1cn2c(n1)OC[C@@H](OCc1ccc(-c3ccc(OC(F)F)cc3)cc1)C2`, the MIC was determined as 0.05 µM (≈ 0.0209 µg/mL) in data set [1] and 0.77 µM (≈ 0.321 µg/mL) in data set [2]. This molecule also displayed a CFU in data set [3] of 1100. For the same molecule, the values for the remaining at 1 h in data set [4] and in data set [5] were 94% and 77%, respectively. Besides, the “fold change (FC)” value in data set [6] stood at 8.5. The molecule also gave a pIC50 with Vero below 3.90.

In the case of `O=[N+]([O-])c1cn2c(n1)OC[C@@H](OCc1ccc(-c3ccc(CNc4ccccc4)cc3)cc1)C2`, the figures for the MIC in data set [1] and in data set [2] were 0.06 µM (≈ 0.0274 µg/mL) and 0.63 µM (≈ 0.288 µg/mL), respectively. This molecule also displayed a CFU in data set [3] of 500000. The remaining at 1 h in data set [4] stood at 12%; in data set [5] it was 52%. Also, the “fold change (FC)” value in data set [6] came to 0.03. The pIC50 in the data set on Vero was below 3.90.

Take `N#Cc1ccc(-c2ccc(CO[C@@H]3COc4nc([N+](=O)[O-])cn4C3)cc2)cc1`: the MIC was 0.025 µM (≈ 0.00941 µg/mL) in data set [1] and 0.58 µM (≈ 0.218 µg/mL) in data set [2]. In data set [3], this molecule showed a CFU of 4500. Besides, the remaining at 1 h in data set [4] was found to be 95%; in data set [5], 58%. The “fold change (FC)” value in data set [6] was determined as 3.6. In the data set on Vero, the pIC50 is below 3.90.

On to `COc1c(F)cc(F)cc1-c1ccc(CO[C@@H]2COc3nc([N+](=O)[O-])cn3C2)cc1`, for which the MIC in data set [1] stood at 0.04 µM (≈ 0.0167 µg/mL); in data set [2], 0.86 µM (≈ 0.359 µg/mL). In data set [3], this molecule came in with a CFU of 200000. Also, the remaining at 1 h in data set [4] was determined as 72%; in data set [5], 2%. In addition, the “fold change (FC)” value in data set [6] was found to be 0.4. This molecule also gave a pIC50 in the data set with Vero below 3.90.

`O=[N+]([O-])c1cn2c(n1)OC[C@@H](OCc1ccc(-c3ccc(C(F)(F)F)cc3)cc1)C2`: the MIC in data set [1] turned out to be 0.03 µM (≈ 0.0126 µg/mL); in data set [2] it was 1.4 µM (≈ 0.587 µg/mL). In addition, in data set [3], the CFU is reported as 1100. Also, the remaining at 1 h in data set [4] was found to be 60%; in data set [5], 85%. In data set [6], the “fold change (FC)” value is 72. The molecule further had a pIC50 in the data set on Vero below 3.90.

As to `CCOc1ccccc1-c1ccc(CO[C@@H]2COc3nc([N+](=O)[O-])cn3C2)cc1`, the MIC stood at 0.03 µM (≈ 0.0119 µg/mL) in data set [1] and 0.82 µM (≈ 0.324 µg/mL) in data set [2]. The molecule further displayed a CFU in data set [3] of 540000. Besides, the remaining at 1 h in data set [4] was 50%; in data set [5] it was 0.2%. Besides, the “fold change (FC)” value in data set [6] is on record as 0.15. In addition, in the data set with Vero, the pIC50 was below 3.90.

On to `COc1ccc(-c2ccc(CO[C@@H]3COc4nc([N+](=O)[O-])cn4C3)cc2)cc1F`, for which the MIC stood at 0.04 µM (≈ 0.016 µg/mL) in data set [1] and 1.9 µM (≈ 0.759 µg/mL) in data set [2]. The molecule also had a CFU in data set [3] of 850000. The values for the remaining at 1 h in data set [4] and in data set [5] were 80% and 50%, respectively. In data set [6], the “fold change (FC)” value was determined as 0.02. The molecule further gave a pIC50 with Vero below 3.90.

As to `O=[N+]([O-])c1cn2c(n1)OC[C@@H](OCc1ccc(-c3ccc(OC(F)(F)F)c(Cl)c3)cc1)C2`, the minimal inhibitory concentration (MIC) in data set [1] came to 0.03 µM (≈ 0.0141 µg/mL); in data set [2] it was 0.9 µM (≈ 0.423 µg/mL). The molecule also registered a CFU in data set [3] of 6.4. Further, the remaining at 1 h in data set [4] was 90%; in data set [5], 84%. The “fold change (FC)” value in data set [6] was 281. Further, the pIC50 in the data set on Vero is below 3.90.

With `O=[N+]([O-])c1cn2c(n1)OC[C@@H](OCc1ccc(-c3ccc(F)cc3)cc1)C2`, the figures for the MIC in data set [1] and in data set [2] were 0.015 µM (≈ 0.00554 µg/mL) and 1.4 µM (≈ 0.517 µg/mL), respectively. In data set [3], the CFU worked out at 5400. The remaining at 1 h in data set [4] turned out to be 75%; in data set [5] it was 55%. For the same molecule, the “fold change (FC)” value in data set [6] is recorded as 3. Further, the pIC50 in the data set with Vero is below 3.90.

For the molecule `O=[N+]([O-])c1cn2c(n1)OC[C@@H](OCc1ccc(-c3ccc(Cl)c(OC(F)F)c3)cc1)C2`, the MIC in data set [1] turned out to be 0.03 µM (≈ 0.0136 µg/mL); in data set [2] it was 1.1 µM (≈ 0.497 µg/mL). Besides, in data set [3], the CFU turned out to be 150. The remaining at 1 h in data set [4] was 83%; in data set [5] it was 86%. Besides, the “fold change (FC)” value in data set [6] turned out to be 10. The molecule further gave a pIC50 with Vero below 3.90.

Take `O=[N+]([O-])c1cn2c(n1)OC[C@@H](OCc1ccc(-c3ccc(C(F)(F)F)cc3Cl)cc1)C2`: the MIC came out at 0.03 µM (≈ 0.0136 µg/mL) in data set [1] and 1.4 µM (≈ 0.635 µg/mL) in data set [2]. The CFU in data set [3] worked out at 540. The remaining at 1 h was 92% in data set [4] and 93% in data set [5]. Moreover, the “fold change (FC)” value in data set [6] came out at 7.2. The molecule also gave a pIC50 in the data set with Vero below 3.90.

On to `O=[N+]([O-])c1cn2c(n1)OC[C@@H](OCc1ccc(-c3ccc(Cl)c(OC(F)(F)F)c3)cc1)C2`, for which the MIC in data set [1] is 0.04 µM (≈ 0.0188 µg/mL); in data set [2] it was 0.95 µM (≈ 0.446 µg/mL). The same molecule showed a CFU in data set [3] of 360. For the same molecule, the remaining at 1 h in data set [4] is 95%; in data set [5] it was 92%. Further, the “fold change (FC)” value in data set [6] is 9.7. Also, the pIC50 in the data set with Vero is below 3.90.

For `O=[N+]([O-])c1cn2c(n1)OC[C@@H](OCc1ccc(-c3ccc(OC(F)(F)F)c(F)c3)cc1)C2`, the MIC in data set [1] was 0.03 µM (≈ 0.0136 µg/mL); in data set [2], 0.34 µM (≈ 0.154 µg/mL). In data set [3], this molecule returned a CFU of 4.3. Also, the results for the remaining at 1 h in data set [4] and in data set [5] were 93% and 86%, respectively. Also, the “fold change (FC)” value in data set [6] is on record as 419. Besides, the pIC50 in the data set on Vero is below 3.90.

Regarding `CC(=O)c1ccc(-c2ccc(CO[C@@H]3COc4nc([N+](=O)[O-])cn4C3)cc2)cc1`, the MIC was 0.04 µM (≈ 0.0157 µg/mL) in data set [1] and 0.73 µM (≈ 0.287 µg/mL) in data set [2]. This molecule also yielded a CFU in data set [3] of 110000. For the same molecule, the remaining at 1 h in data set [4] was determined as 36%; in data set [5] it was 70%. The “fold change (FC)” value in data set [6] is on record as below 0.01. Moreover, in the data set on Vero, the negative logarithm of the IC50 (pIC50) was below 3.90.

With `O=[N+]([O-])c1cn2c(n1)OC[C@@H](OCc1ccc(OC(F)(F)F)cc1)C2` [PRETOMANID], the values for the MIC in data set [1] and in data set [2] were 0.5 µM (≈ 0.18 µg/mL) and 2.6 µM (≈ 0.934 µg/mL), respectively. In data set [4], the remaining at 1 h amounted to 82%. In addition, the “fold change (FC)” value in data set [6] is recorded as 1. Also, the pIC50 with Vero was below 3.90.
